# Experimental data taken from ChEMBL document CHEMBL4350963, “Discovery and Lead-Optimization of 4,5-Dihydropyrazoles as Mono-Kinase Selective, Orally Bioavailable and Efficacious Inhibitors of Receptor Interacting Protein 1 (RIP1) Kinase” (J Med Chem, 2019).
# Experiment: Drug exposure in rat at 2 mg/kg, po
# Type: ADME, organism-based
# Details: in vivo, BLD = below limit of detection
# Method in brief: (§1)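 Rat pharmacokinetics: the iv arm was dosed at 1 mg/kg in 5% DMSO/20% Cavitron aqueous solution. The oral arm was dosed at 2 mg/kg in 5% DMSO/6% Cavitron aqueous solution. Bioavailability was calculated non-crossover, from average exposures in separate oral and iv studies.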
row,Compound,Drug uptake
1,CC(C)(C)C(=O)N1N=CC[C@H]1c1ccccc1,Bld

# Experiment: Tmax in rat at 2 mg/kg, po
# Type: ADME, organism-based
# Details: in vivo
row,Compound,Tmax [min]
1,CC(C)(C)C(=O)N1N=CCC1c1cocn1 (stereo unspecified),5
2,CC(=O)N1CCC(C(=O)N2N=CC[C@H]2c2ccccc2)CC1,30
3,O=C(C1CCOCC1)N1N=CCC1c1ccccc1 (stereo unspecified),5
4,CC(C)(C)C(=O)N1N=CCC1c1cccnc1 (stereo unspecified),5
5,N#Cc1cnc(N2CCC(C(=O)N3N=CC[C@H]3c3cc(F)cc(F)c3)CC2)cn1,38

# Experiment: AUC (0 to infinity) in rat at 1 mg/kg, iv
# Type: ADME, organism-based
# Parameters: dose 1 mg/kg, time infinity, route intravenous
# Details: in vivo
# Method in brief: as §1
row,Compound,AUC(0-inf) [ng·h/mL]
1,CC(=O)N1CCC(C(=O)N2N=CC[C@H]2c2ccccc2)CC1,420
2,Cc1nnc(N2CCC(C(=O)N3N=CC[C@H]3c3ccccc3)CC2)o1,800
3,O=C(c1cocn1)N1CCC(C(=O)N2N=CCC2c2ccccc2)CC1 (stereo unspecified),290
4,O=C(c1cn[nH]c1)N1CCC(C(=O)N2N=CCC2c2ccccc2)CC1 (stereo unspecified),360
5,O=C(c1cnco1)N1CCC(C(=O)N2N=CC[C@H]2c2ccccc2)CC1,400
6,N#Cc1cnc(N2CCC(C(=O)N3N=CC[C@H]3c3cc(F)cc(F)c3)CC2)cn1,400
7,O=C(c1c[nH]nn1)N1CCC(C(=O)N2N=CCC2c2ccccc2)CC1 (stereo unspecified),450

# Experiment: Chromatographic hydrophobicity index, log D of the compound at pH 7.4 by reverse-phase HPLC analysis
# Type: physicochemical
# Details: buffer
# Method in brief: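 Log D at pH 7.4 was calculated from the retention time on a fast-gradient reverse-phase HPLC run.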
row,Compound,chromatographic logD
1,CC(C)(C)C(=O)N1CCSC1c1ccccc1 (stereo unspecified),5.6
2,O=C(c1cccnc1)N1N=CCC1c1ccccc1 (stereo unspecified),2.7
3,CC(C)(C)C(=O)N1N=CCC1c1ccc(C(C)(C)C)cc1 (stereo unspecified),8
4,O=C(C1CCN(C(=O)C(F)(F)F)CC1)N1N=CCC1c1ccccc1 (stereo unspecified),4.9
5,CN1CCC(C(=O)N2N=CCC2c2ccccc2)CC1 (stereo unspecified),1.1
6,O=C(C1CCCC1)N1N=CCC1c1ccccc1 (stereo unspecified),5.4
7,O=C(C1CCC1)N1N=CCC1c1ccccc1 (stereo unspecified),4.7
8,CC1=NN(C(=O)C(C)(C)C)[C@H](c2ccccc2)C1,6.4
9,O=C(c1ccccc1)N1CCC(C(=O)N2N=CCC2c2ccccc2)CC1 (stereo unspecified),4.4
10,CC(C)(C)C(=O)N1CCCCC1c1ccccc1 (stereo unspecified),6.7
11,N#Cc1nccc(N2CCC(C(=O)N3N=CC[C@H]3c3cc(F)cc(F)c3)CC2)n1,5.1
12,CC(C)(C)C(=O)N1N=CCC1C1CCOCC1 (stereo unspecified),4.1
13,CC(C)(C)C(=O)N1N=CCC1c1cocn1 (stereo unspecified),3
14,CN1CCC(C2CC=NN2C(=O)C(C)(C)C)CC1 (stereo unspecified),1.4
15,O=C(C1CCOC1)N1N=CCC1c1ccccc1 (stereo unspecified),3
16,CC(=O)N1CCC(C(=O)N2N=CC[C@H]2c2ccccc2)CC1,2.5
17,CN1CCN(C(=O)C(C)(C)C)C(c2ccccc2)C1 (stereo unspecified),4.9
18,CC(C)(C)C(=O)N1N=CCC1c1ccccn1 (stereo unspecified),3.5
19,O=C(c1ccccn1)N1N=CCC1c1ccccc1 (stereo unspecified),2.4
20,O=C(c1ccccc1)N1N=CCC1c1ccccc1 (stereo unspecified),4.6
21,N#Cc1ccc(N2CCC(C(=O)N3N=CC[C@H]3c3cc(F)cc(F)c3)CC2)nn1,4.8
22,CC(C)(C)C(=O)N1N=CCC1c1cccc(Cl)c1 (stereo unspecified),6.6

row,Compound,chromatographic logD
1,CC(C)(C)C(=O)n1nccc1-c1ccccc1,8.3
2,CC(C)C(=O)N1N=CCC1c1ccccc1 (stereo unspecified),4.4
3,Cc1ccc(C2CC=NN2C(=O)C(C)(C)C)cc1F (stereo unspecified),6.6
4,CC(C)(C)C(=O)N1N=CCC1c1ccccc1 (racemic),5.8
5,CC(C)(CN)C(=O)N1N=CCC1c1ccccc1 (stereo unspecified),1.4
6,CC(=O)N1CCC(C(=O)N2N=CCC2c2ccccc2)CC1 (racemic),2.5
7,O=C(C1CCN(c2ccccc2)CC1)N1N=CC[C@H]1c1ccccc1,6.3
8,O=C(c1cscn1)N1CCC(C(=O)N2N=CC[C@H]2c2ccccc2)CC1,3
9,CC(C)(C)C(=O)N1N=CCC1c1ccncc1 (stereo unspecified),3.2
10,O=C(c1ccccn1)N1CCC(C(=O)N2N=CCC2c2ccccc2)CC1 (stereo unspecified),3.1
11,CC(C)(C)C(=O)N1N=CCC1C1CCCC1 (stereo unspecified),6.7
12,O=C(C1CCN(c2ccccn2)CC1)N1N=CC[C@H]1c1ccccc1,5.1
13,CC(C)(C)C(=O)N1N=CCC1c1ccc(Cl)cc1 (stereo unspecified),6.6
14,CC(C)(C)C(=O)N1N=CCC1c1c[nH]cn1 (stereo unspecified),1.7
15,O=C(c1cccnc1)N1CCC(C(=O)N2N=CCC2c2ccccc2)CC1 (stereo unspecified),2.6
16,CC(C)(C)C(=O)N1N=CCC1c1ccc(S(C)(=O)=O)cc1 (stereo unspecified),4.1
17,CC(C)(C)C(=O)N1CCOCC1c1ccccc1 (stereo unspecified),4.7
18,C[C@@H]1C=NN(C(=O)C(C)(C)C)[C@@H]1c1ccccc1,6.5
19,O=C(C1CCCCC1)N1N=CCC1c1ccccc1 (stereo unspecified),5.9
20,Cc1nnc(N2CCC(C(=O)N3N=CC[C@H]3c3ccccc3)CC2)o1,3.2
21,O=C(c1ccncc1)N1N=CCC1c1ccccc1 (stereo unspecified),2.7
22,CC(C)(CO)C(=O)N1N=CCC1c1ccccc1 (stereo unspecified),3.4

row,Compound,chromatographic logD
1,CC(C)(C)C(=O)N1N=CCC1c1cc[nH]n1 (stereo unspecified),2.7
2,O=C(c1cocn1)N1CCC(C(=O)N2N=CCC2c2ccccc2)CC1 (stereo unspecified),2.9
3,CC(C)(C)C(=O)N1CCC1c1ccccc1 (stereo unspecified),5
4,O=C(c1cn[nH]c1)N1CCC(C(=O)N2N=CCC2c2ccccc2)CC1 (stereo unspecified),2.1
5,O=C(c1cc[nH]n1)N1CCC(C(=O)N2N=CCC2c2ccccc2)CC1 (stereo unspecified),2.4
6,O=C(C1CCN(c2ccncn2)CC1)N1N=CC[C@H]1c1ccccc1,3.2
7,O=C(C1CCOCC1)N1N=CCC1c1ccccc1 (stereo unspecified),3.1
8,O=C(C1CCCCC1)N1CCC(C(=O)N2N=CCC2c2ccccc2)CC1 (stereo unspecified),5.4
9,CC(C)(C)C(=O)N1N=CCC1c1cccnc1 (stereo unspecified),3.2
10,O=C(C1CCN(c2ccccc2)CC1)N1N=CCC1c1ccccc1 (stereo unspecified),6.3
11,CCC(=O)N1CCC(C(=O)N2N=CCC2c2ccccc2)CC1 (stereo unspecified),3.2
12,CC(C)(C)C(=O)N1N=CC[C@H]1c1ccccc1,5.8
13,O=C(C1CCN(c2ncccn2)CC1)N1N=CC[C@H]1c1ccccc1,4.7
14,CC(C)(C)C(=O)N1N=CCC1c1cccc(F)c1 (stereo unspecified),5.9
15,CC(C)(C)C(=O)N1N=CCC1C1CCCCC1 (stereo unspecified),7.3
16,CC(C)(C)C(=O)N1N=CCC1c1cc(F)cc(F)c1 (stereo unspecified),6.3
17,Cc1ccc(C2CC=NN2C(=O)C(C)(C)C)cc1 (stereo unspecified),6.4
18,CC(C)(C)C(=O)N1CCNCC1c1ccccc1 (stereo unspecified),2.5
19,O=C(c1cnco1)N1CCC(C(=O)N2N=CC[C@H]2c2ccccc2)CC1,2.7
20,N#Cc1cnc(N2CCC(C(=O)N3N=CC[C@H]3c3cc(F)cc(F)c3)CC2)cn1,5.2
21,O=C(C1CCN(c2cccnn2)CC1)N1N=CC[C@H]1c1ccccc1,3.4
22,O=C(c1c[nH]nn1)N1CCC(C(=O)N2N=CCC2c2ccccc2)CC1 (stereo unspecified),2

# Experiment: Solubility of the compound in fasted state simulated intestinal fluid measured after 4 hrs using crystalline sample
# Type: physicochemical
# Details: not given
row,Compound,solubility thermodynamic at 4 h [µg/mL]
1,CC(=O)N1CCC(C(=O)N2N=CC[C@H]2c2ccccc2)CC1,7400

# Experiment: Oral bioavailability in rat at 2 mg/kg
# Type: ADME, organism-based
# Details: in vivo
row,Compound,bioavailability [%]
1,N#Cc1cnc(N2CCC(C(=O)N3N=CC[C@H]3c3cc(F)cc(F)c3)CC2)cn1,99

# Experiment: Drug metabolism in rat bile assessed as hydroxylation
# Type: ADME, tissue-based
# Details: not given
row,Compound,Drug metabolism
1,CC(C)(C)C(=O)N1N=CC[C@H]1c1ccccc1,Metabolite_Detected

# Experiment: Volume of distribution at steady state in rat at 1 mg/kg, iv
# Type: ADME, organism-based
# Details: in vivo, read-out: Vdss
row,Compound,Vd [L/kg]
1,CC(=O)N1CCC(C(=O)N2N=CC[C@H]2c2ccccc2)CC1,1.7
2,Cc1nnc(N2CCC(C(=O)N3N=CC[C@H]3c3ccccc3)CC2)o1,1.6
3,O=C(c1cocn1)N1CCC(C(=O)N2N=CCC2c2ccccc2)CC1 (stereo unspecified),0.98
4,O=C(c1cn[nH]c1)N1CCC(C(=O)N2N=CCC2c2ccccc2)CC1 (stereo unspecified),1.6
5,O=C(c1cnco1)N1CCC(C(=O)N2N=CC[C@H]2c2ccccc2)CC1,2.1
6,N#Cc1cnc(N2CCC(C(=O)N3N=CC[C@H]3c3cc(F)cc(F)c3)CC2)cn1,6.1
7,O=C(c1c[nH]nn1)N1CCC(C(=O)N2N=CCC2c2ccccc2)CC1 (stereo unspecified),1.3

# Experiment: Drug metabolism in rat urine assessed as hydroxylation
# Type: ADME
# Details: not given
row,Compound,Drug metabolism
1,CC(C)(C)C(=O)N1N=CC[C@H]1c1ccccc1,Metabolite_Detected

# Experiment: AUC (0 to infinity) in rat at 2 mg/kg, po
# Type: ADME, organism-based
# Parameters: dose 2 mg/kg, route oral, time infinity
# Details: in vivo
# Method in brief: as §1
row,Compound,AUC(0-inf) [ng·h/mL]
1,CC(C)(C)C(=O)N1N=CCC1c1cocn1 (stereo unspecified),200
2,CC(=O)N1CCC(C(=O)N2N=CC[C@H]2c2ccccc2)CC1,1600
3,O=C(C1CCOCC1)N1N=CCC1c1ccccc1 (stereo unspecified),44
4,CC(C)(C)C(=O)N1N=CCC1c1cccnc1 (stereo unspecified),260

# Experiment: Drug metabolism in rat blood assessed as hydroxylation
# Type: ADME, tissue-based
# Details: not given
row,Compound,Drug metabolism
1,CC(C)(C)C(=O)N1N=CC[C@H]1c1ccccc1,Metabolite_Detected

# Experiment: Cmax in rat at 2 mg/kg, po
# Type: ADME, organism-based
# Parameters: dose 2 mg/kg, route oral
# Details: in vivo
# Method in brief: as §1
row,Compound,Cmax [ng/mL]
1,CC(C)(C)C(=O)N1N=CCC1c1cocn1 (stereo unspecified),345
2,CC(=O)N1CCC(C(=O)N2N=CC[C@H]2c2ccccc2)CC1,795
3,O=C(C1CCOCC1)N1N=CCC1c1ccccc1 (stereo unspecified),95
4,CC(C)(C)C(=O)N1N=CCC1c1cccnc1 (stereo unspecified),360
5,N#Cc1cnc(N2CCC(C(=O)N3N=CC[C@H]3c3cc(F)cc(F)c3)CC2)cn1,73

# Experiment: Lipophilicity, log P of the compound
# Type: physicochemical
# Details: octanol/water
row,Compound,logP
1,CC(C)(C)C(=O)N1N=CC[C@H]1c1ccccc1,5.9
